≈ marks a conversion by molar mass, not a printed value.
Legend:
Streptococcus pneumoniae = experiment: Antibacterial activity against penicillin-susceptible Streptococcus pneumoniae D39 after 18 to 24 hrs by CLSI broth microdilution method; format: functional
Escherichia coli = experiment: Antibacterial activity against Escherichia coli W3110 after 18 to 24 hrs by CLSI broth microdilution method; format: functional
[1] = Dissociation constant, pKa of the compound by pH metric assay; format: physicochemical
Outline: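 pH-metric titration on an automated titrator, run in triplicate. Accuracy about 0.02 log units.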

Staphylococcus aureus [2] = experiment: Antibacterial activity against methicillin-susceptible Staphylococcus aureus after 18 to 24 hrs by CLSI broth microdilution method; format: functional
Pseudomonas aeruginosa = experiment: Antibacterial activity against Pseudomonas aeruginosa PAO1 after 18 to 24 hrs by CLSI broth microdilution method; format: functional
[3] = target: T1, Voltage-gated inwardly rectifying potassium channel KCNH2 (Homo sapiens, UniProt Q12809); experiment: Inhibition of human ERG by Ionworks assay
[4] = Inhibition of Escherichia coli DNA topoisomerase 4 subunit ParC/DNA topoisomerase 4 subunit ParE ATPase activity after 24 hrs by malachite green staining-based colorimetric assay
[5] = Fraction unbound in human plasma at 10 uM by equilibrium dialysis method; format: ADME, cell-free
Outline: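 Equilibrium dialysis. Compound at 10 μM in the plasma (donor) chamber against phosphate buffer, rotated at 37 °C for 16 h. Drug in the plasma and buffer samples quantified by LC-MS/MS after methanol protein precipitation with internal standard. Standard curve 10 nM to 10 μM.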

[6] = Octanol-phosphate buffer partition coefficient, log D of the compound at pH 7.4 by shake flask method; format: physicochemical
Outline: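 Shake-flask partition between n-octanol and 10 mM phosphate buffer at pH 7.4. Shaken 1 h at 1200 rpm to reach equilibrium. Phases analysed by LC/UV, with MS for mass confirmation.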

[7] = target: T1, Voltage-gated inwardly rectifying potassium channel KCNH2; experiment: Displacement of [3H]-astemizole from human ERG expressed in HEK293 cells after 60 mins by liquid scintillation counter; format: cell-based
Staphylococcus aureus [8] = experiment: Antibacterial activity against vancomycin-resistant Staphylococcus aureus ARC 3186 after 18 to 24 hrs by CLSI broth microdilution method; format: functional
Outline: (§1)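 CLSI broth microdilution in Mueller Hinton Broth 2. Inocula prepared from blood agar plates grown at 35 °C for 18–24 h. Compound in DMSO, 2% DMSO final, 11 doubling dilutions from 64 to 0.06 μg/mL. Plates read at 620 nm.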

Staphylococcus aureus [9] = experiment: Antibacterial activity against linezolid-resistant Staphylococcus aureus ARC 3583 after 18 to 24 hrs by CLSI broth microdilution method; format: functional; outline: as §1

T1 sequence (Q12809 whole entry): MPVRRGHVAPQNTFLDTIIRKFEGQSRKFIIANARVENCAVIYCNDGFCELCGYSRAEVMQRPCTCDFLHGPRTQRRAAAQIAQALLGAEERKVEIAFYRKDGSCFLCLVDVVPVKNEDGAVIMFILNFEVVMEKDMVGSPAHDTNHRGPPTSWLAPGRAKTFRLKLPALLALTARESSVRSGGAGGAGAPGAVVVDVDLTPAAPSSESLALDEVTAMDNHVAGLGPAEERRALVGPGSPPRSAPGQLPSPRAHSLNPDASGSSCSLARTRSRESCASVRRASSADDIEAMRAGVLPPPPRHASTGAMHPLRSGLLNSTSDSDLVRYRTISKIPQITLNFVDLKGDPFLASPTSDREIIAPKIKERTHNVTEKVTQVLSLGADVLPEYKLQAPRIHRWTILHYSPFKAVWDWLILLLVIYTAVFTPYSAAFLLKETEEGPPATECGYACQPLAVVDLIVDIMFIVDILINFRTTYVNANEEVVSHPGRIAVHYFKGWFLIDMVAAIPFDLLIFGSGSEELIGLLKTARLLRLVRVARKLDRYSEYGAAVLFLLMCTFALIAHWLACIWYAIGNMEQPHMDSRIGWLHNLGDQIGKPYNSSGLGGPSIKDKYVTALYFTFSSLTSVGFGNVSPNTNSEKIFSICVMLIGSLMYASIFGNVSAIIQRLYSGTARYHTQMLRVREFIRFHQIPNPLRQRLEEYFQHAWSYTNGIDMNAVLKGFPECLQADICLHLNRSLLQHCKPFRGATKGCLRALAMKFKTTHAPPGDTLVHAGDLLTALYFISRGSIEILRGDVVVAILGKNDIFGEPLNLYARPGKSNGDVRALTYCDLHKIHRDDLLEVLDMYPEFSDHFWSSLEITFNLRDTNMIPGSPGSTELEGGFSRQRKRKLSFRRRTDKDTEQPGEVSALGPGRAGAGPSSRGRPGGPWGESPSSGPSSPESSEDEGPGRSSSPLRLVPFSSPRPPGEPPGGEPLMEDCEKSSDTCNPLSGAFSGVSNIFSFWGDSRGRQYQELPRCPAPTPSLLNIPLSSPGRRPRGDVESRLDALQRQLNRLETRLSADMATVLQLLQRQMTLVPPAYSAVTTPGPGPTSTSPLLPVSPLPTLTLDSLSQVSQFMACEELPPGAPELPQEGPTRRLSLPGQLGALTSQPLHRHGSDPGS

Structure (SMILES) | MIC (Streptococcus pneumoniae) | MIC (Escherichia coli) | pKa [1] | MIC (Staphylococcus aureus [2]) | MIC (Pseudomonas aeruginosa) | IC50 [3] | IC50 [4] | fraction unbound at 10 µM [5] | logD [6] | IC50 [7] | MIC (Staphylococcus aureus [8]) | MIC (Staphylococcus aureus [9])
COc1ccc2ncc(=O)n(CCN3CC[C@@H](NCc4ccc5c(n4)NC(=O)CO5)[C@@H](OC)C3)c2c1 | 0.25 µg/mL (≈ 0.506 µM) | 1 µg/mL (≈ 2.02 µM) | 8.17 | 0.06 µg/mL (≈ 0.121 µM) | 4 µg/mL (≈ 8.09 µM) | 88 µM | 76 nM | 0.28 | – | – | – | –
N#Cc1ccc2ccc(=O)n(CCN3CC[C@@H](NCc4cc5c(cn4)OCCO5)[C@@H](F)C3)c2c1 | 0.13 µg/mL (≈ 0.28 µM) | 4 µg/mL (≈ 8.63 µM) | – | 0.13 µg/mL (≈ 0.28 µM) | > 8 µg/mL | 199 µM | 60 nM | 0.2 | 0.97 | > 200 µM | – | –
COc1ccc2ncc(=O)n(CCN3CC[C@@H](NCc4ccc5c(n4)NC(=O)CO5)[C@@H](F)C3)c2c1 | 0.13 µg/mL (≈ 0.269 µM) | 0.5 µg/mL (≈ 1.04 µM) | – | 0.03 µg/mL (≈ 0.0622 µM) | 8 µg/mL (≈ 16.6 µM) | – | – | 0.25 | 0.83 | – | – | –
CO[C@H]1CN(CCn2c(=O)ccc3ccc(C#N)cc32)CC[C@@H]1NCc1cc2c(cn1)OCCO2 (single isomer, unassigned; enantiomer 1) | 0.5 µg/mL (≈ 1.05 µM) | 8 µg/mL (≈ 16.8 µM) | 7.25 | 0.25 µg/mL (≈ 0.526 µM) | > 8 µg/mL | 176 µM | 96 nM | 0.13 | 1.07 | – | – | –
CO[C@@H]1CN(CCn2c(=O)ccc3ccc(C#N)cc32)CC[C@H]1NCc1ccc2c(n1)NC(=O)CO2 (single isomer, unassigned; enantiomer 1) | 0.25 µg/mL (≈ 0.512 µM) | 2 µg/mL (≈ 4.09 µM) | 7.53 | 0.13 µg/mL (≈ 0.266 µM) | > 8 µg/mL | – | 35 nM | 0.27 | 0.81 | – | – | –
COc1ccc2ncc(=O)n(CCN3CC[C@H](NCc4cc5c(cn4)OCCO5)[C@@H](OC)C3)c2c1 (single isomer, unassigned; enantiomer 1) | 0.25 µg/mL (≈ 0.519 µM) | 8 µg/mL (≈ 16.6 µM) | 7 | 0.25 µg/mL (≈ 0.519 µM) | > 8 µg/mL | 93 µM | 113 nM | 0.11 | 1.27 | – | – | –
COc1ccc2ncc(=O)n(CCN3CC[C@@H](NCc4ccc5c(n4)NC(=O)CO5)[C@H](OC)C3)c2c1 (single isomer, unassigned; enantiomer 1) | 0.13 µg/mL (≈ 0.263 µM) | 1 µg/mL (≈ 2.02 µM) | 7.45 | 0.03 µg/mL (≈ 0.0607 µM) | 8 µg/mL (≈ 16.2 µM) | 27 µM | 45 nM | 0.18 | – | – | – | –
COc1ccc2ncc(=O)n(CCN3CC[C@H](NCc4ccc5c(n4)NC(=O)CO5)[C@@H](F)C3)c2c1 (single isomer, unassigned; enantiomer B) | 0.06 µg/mL (≈ 0.124 µM) | 0.5 µg/mL (≈ 1.04 µM) | 6.86 | < 0.01 µg/mL | 4 µg/mL (≈ 8.29 µM) | – | < 9 nM | 0.04 | 1.38 | – | – | –
COc1ccc2ncc(=O)n(CCN3CC[C@@H](NCc4cc5c(cn4)OCCO5)[C@H](O)C3)c2c1 (single isomer, unassigned; enantiomer B) | 0.06 µg/mL (≈ 0.128 µM) | 2 µg/mL (≈ 4.28 µM) | 7.4 | 0.06 µg/mL (≈ 0.128 µM) | > 8 µg/mL | – | 3 nM | 0.18 | – | – | – | –
N#Cc1ccc2ccc(=O)n(CCN3CC[C@H](NCc4cc5c(cn4)OCCO5)[C@@H](F)C3)c2c1 (single isomer, unassigned; enantiomer B) | 0.25 µg/mL (≈ 0.539 µM) | 8 µg/mL (≈ 17.3 µM) | 6.66 | 0.13 µg/mL (≈ 0.28 µM) | > 8 µg/mL | 122 µM | 16 nM | 0.09 | 1.53 | 57 µM | – | –
COc1ccc2ncc(=O)n(CCN3CC[C@H](NCc4cc5c(cn4)OCCO5)[C@@H](F)C3)c2c1 (single isomer, unassigned; enantiomer B) | 0.13 µg/mL (≈ 0.277 µM) | 8 µg/mL (≈ 17 µM) | 6.46 | 0.06 µg/mL (≈ 0.128 µM) | > 8 µg/mL | – | 26 nM | 0.09 | 1.68 | – | – | –
CC(=O)NC[C@H]1CN(c2ccc(N3CCOCC3)c(F)c2)C(=O)O1 [LINEZOLID] | – | – | – | – | – | – | – | – | – | – | 1 µg/mL (≈ 2.96 µM) | 16 µg/mL (≈ 47.4 µM)
CN[C@H](CC(C)C)C(=O)N[C@H]1C(=O)N[C@@H](CC(N)=O)C(=O)N[C@H]2C(=O)N[C@H]3C(=O)N[C@H](C(=O)N[C@H](C(=O)O)c4cc(O)cc(O)c4-c4cc3ccc4O)[C@H](O)c3ccc(c(Cl)c3)Oc3cc2cc(c3O[C@@H]2O[C@H](CO)[C@@H](O)[C@H](O)[C@H]2O[C@H]2C[C@](C)(N)[C@H](O)[C@H](C)O2)Oc2ccc(cc2Cl)[C@H]1O [VANCOMYCIN] | – | – | – | – | – | – | – | – | – | – | > 64 µg/mL | –

Reference: ChEMBL document CHEMBL2163267, “Novel N-linked aminopiperidine inhibitors of bacterial topoisomerase type II with reduced pK(a): antibacterial agents with an improved safety profile” (J Med Chem, 2012)
